# Measurements published in ChEMBL document CHEMBL1125624, “Identification and exploitation of the sigma-opiate pharmacophore” (J Med Chem, 1991).
# Molecular target: Sigma non-opioid intracellular receptor 1 (Rattus norvegicus, UniProt Q9R0C9)
# Test: Binding affinity towards sigma opioid receptor was determined in rat cerebral homogenate using [3H]haloperidol as radioligand
# How it was run: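 Male Sprague-Dawley rat cerebellum was homogenized in 50 mM Tris-HCl pH 7.7 and spun at 39000g for 15 min, three times in all. At least nine competitor concentrations were run with 1 nM [3H]haloperidol plus 25 nM spiperone (to block D2) on 3 mg wet-weight tissue for 90 min. Nonspecific binding was taken with 10 µM DTG. GF/C filtration, scintillation counting; Ki ± SEM, minimum three determinations.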
# Sigma non-opioid intracellular receptor 1, sequence (Q9R0C9 whole entry): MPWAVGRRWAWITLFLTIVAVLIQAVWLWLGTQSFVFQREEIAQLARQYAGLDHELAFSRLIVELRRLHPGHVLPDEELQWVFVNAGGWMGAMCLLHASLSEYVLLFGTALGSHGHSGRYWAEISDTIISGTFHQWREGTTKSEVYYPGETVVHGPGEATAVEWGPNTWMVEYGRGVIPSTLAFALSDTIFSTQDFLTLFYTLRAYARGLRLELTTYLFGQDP
row,SMILES,Ki [nM]
1,C[C@H](Cc1ccccc1)NCCc1ccccc1,46
2,CC(Cc1ccccc1)NCCCCc1ccccc1 (racemic),3.9
3,C[C@@H](Cc1ccccc1)NCCc1ccccc1,4.8
4,C[C@@H](Cc1ccccc1)N(C)CCc1ccccc1,16
5,C[C@H](Cc1ccccc1)NCCC(=O)c1ccccc1,73
6,C[C@H](Cc1ccccc1)NCc1ccccc1 [N-BENZYLAMPHETAMINE],103
7,C[C@H](Cc1ccccc1)NCCOc1ccccc1,32
8,C[C@H](Cc1ccccc1)NCCCc1ccccc1,14
9,C[C@H](Cc1ccccc1)NCC1CC1,664
10,CC(N)Cc1ccccc1 (racemic) [AMPHETAMINE],> 50000
